This is a sample that favours compounds with a hit; in the whole collection about 2% have one here.
TRPN1 ag: agonists of zebrafish TRPN1 channel. HEK293 zebrafish TRPN1-YFP, Fluo-8 calcium fluorescence; 100% = response to 87 µM carbachol. activation, % at 3 µM. 0.18% of 220,000 active;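 active means activation above its plate's cutoff, the mean activation of test wells on that plate plus 3 SD, cut at about 19% in these data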;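 further: 0% = DMSO alone and 100% = 87 µM carbachol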
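Control set: carbachol 87 µM as high control, DMSO as low control; system: HEK293 stable line with zebrafish TRPN1-YFP; read-out: % activation versus carbachol response; detection: intracellular calcium fluorescence with Fluo-8; doses: single test compound dose, 3 µM nominal, 0.3% DMSO; schedule: dye 1 h 37 °C plus 30 min RT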
TRPML3 agonist: agonists of human TRPML3 channel | HEK293 TRPML3-YFP, Fluo-8 calcium fluorescence; 100% = the carbachol control signal | Q8TDD5 | 0.29% of 220,000 active | activation, % at 3 µM;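 active means activation above its plate's cutoff, the mean activation of the plate's test wells plus 3 SD, cut at about 12% in these data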;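 further: 0% = DMSO only wells and 100% = carbachol wells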
Target sequence (Q8TDD5 whole entry, looked up): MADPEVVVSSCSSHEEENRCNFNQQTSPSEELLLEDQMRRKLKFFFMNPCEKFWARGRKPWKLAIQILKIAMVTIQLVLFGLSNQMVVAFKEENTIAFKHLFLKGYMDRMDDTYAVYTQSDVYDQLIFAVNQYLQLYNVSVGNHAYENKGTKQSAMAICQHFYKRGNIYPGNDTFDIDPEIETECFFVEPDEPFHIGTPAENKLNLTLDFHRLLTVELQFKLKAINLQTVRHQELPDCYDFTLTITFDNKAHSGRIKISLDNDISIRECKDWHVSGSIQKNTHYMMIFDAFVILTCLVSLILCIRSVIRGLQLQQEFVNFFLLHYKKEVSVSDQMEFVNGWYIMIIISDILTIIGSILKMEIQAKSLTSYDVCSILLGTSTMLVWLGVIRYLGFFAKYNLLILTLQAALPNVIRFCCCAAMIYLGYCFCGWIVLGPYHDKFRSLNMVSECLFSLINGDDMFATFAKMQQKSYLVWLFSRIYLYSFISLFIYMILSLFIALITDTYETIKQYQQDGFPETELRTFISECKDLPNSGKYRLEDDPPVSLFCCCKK
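Test system – HEK293 line with stable expression of human TRPML3-YFP channel · Control set – carbachol 87 µM final as high control (100%), DMSO as low control (0%) · Signal – Fluo-8 calcium dye fluorescence, ex 470-495, em 515-575 nm · Incubation – 1-h 37 °C dye load, 5-s basal, 120-s post-compound reads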
GPR7 antagonist: blocks human GPR7 receptor signaling; P48145; GPR7-expressing cells, fluorescence antagonist assay; inhibition, % at 4.4 µM; 1.1% of 290,000 active; in the data active means inhibition above about 16%, passing the limit was not always enough;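 further: cells stimulated with the agonist NPW; 0% = agonist with vehicle and 100% = vehicle without agonist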
CRFR2-BP antag: CRF-BP/CRF-R2 complex antagonism; inhibition, % at 11.8 µM; AID 588475; HEK293 CRF-R2/CRF-BP, CRF-induced calcium fluorescence; 0.59% of 350,000 active;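 active means inhibition of the ligand-induced calcium signal above about 50% at the single tested concentration, limit read from the data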
CRFR2-BP ag: CRF-BP/CRF-R2 complex agonism; HEK293 CRF-R2/CRF-BP, calcium dye fluorescence (FLIPR); percent of saturating CRF peptide response; activation, % at 13.2 µM; 0.46% of 350,000 active; AID 588473;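 active means activation of at least 50%, plus an integration ratio under a set limit after plate pattern correction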;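 further: plate controls were neutral control wells without compound for no effect and CRF at EC100 for full effect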
GPR7 antag cf: human GPR7 antagonism, confirmation assay. shares compounds with GPR7 antagonist. GPR7-expressing cells, calcium fluorescence antagonist mode. inhibition, % at 4.4 µM. 52% of 2,400 active. AID 1952; in the data active means inhibition above about 24%;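 further: stimulated with the GPR7 agonist NPW; 0% = agonist plus vehicle and 100% = vehicle alone without agonist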
MCHR1 antagonist: counter-screen for GPR7 antagonists: antagonists of human MCHR1. shares compounds with GPR7 antagonist. MCHR1-expressing cells, fluorescence antagonist assay. inhibition, % at 4.4 µM. 62% of 2,400 active; in the data active means inhibition above about 22%;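 further: 0% = vehicle with agonist and 100% = vehicle without agonist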
* = called active by the depositor; x = no result shown.

SMILES	TRPN1 ag	TRPML3 agonist	GPR7 antagonist	CRFR2-BP antag	CRFR2-BP ag	GPR7 antag cf	MCHR1 antagonist
CCOc1cc(CNCc2ccccc2)ccc1OCc1ccc(Cl)cc1	x	x	65.8*	-19.4	-0.1	56.4*	77.8*
O=C(CNS(=O)(=O)c1cccs1)NCc1ccccc1	0.7	0.6	-1.0	-15.5	8.5	x	x
N=c1n(CCN2CCOCC2)c2ccccc2n1CC(O)COc1ccccc1 (configuration not stated)	0.0	-0.7	4.4	-42.9	1.1	x	x
C1=CC2(C=C1)OC21CCC2(C=CC3(C2)OC3C2CCCCC2)CC1 (configuration not stated)	x	x	x	-13.6	10.3	x	x
COc1cc(OC)cc(C(=O)NCCNc2nc3cc(C)cc(C)c3cc2C#N)c1	x	x	-25.7	3.6	0.4	x	x
CC(C)c1ccc(NC(=O)[C@H](Cc2c[nH]c3ccccc23)NC(=O)[C@@H]2Cc3ccccc3CN2)cc1	x	x	27.3*	-2.7	0.4	7.1	2.7
CSc1cccc(NC(=O)Cc2ccccc2[N+](=O)[O-])c1	-0.7	0.1	26.8*	-0.9	-1.3	-8.8	7.7
CC(C)C[C@H]1CN=C(Nc2ccccc2)N1CC1CCC(C)CC1 (some centres not stated)	x	x	33.2*	-7.7	1.8	29.7*	21.8*
COc1cccc(Nc2ncnc3sc(C)cc23)c1	x	x	29.9*	6.8	-0.1	-16.6	10.6
N=c1n(CCN2CCCCC2)c2ccccc2n1CC(O)COc1ccccc1 (configuration not stated)	0.2	0.4	39.7*	18.6	-1.2	39.9*	23.1*
CCc1ccc(CCC(=O)Nc2ccc(C(C)=O)cc2)o1	-0.2	-1.0	21.4*	21.7	-2.8	26.7*	34.5*
CNC(=S)N1N=C(c2ccc(OC)cc2)CC1c1ccc(N(C)C)cc1 (configuration not stated)	-1.1	0.2	22.4*	31.4	-0.3	8.5	33.3*
COC(=O)Cc1ccc(NC(=S)N2CCN(C)CC2)cc1	-1.3	0.1	33.9*	9.1	0.3	-6.1	13.0
CCCN(CC(=O)Nc1c(C)cccc1CC)C(=O)SCC	-1.3	0.6	17.3	25.6	-1.3	x	x
COc1ccc(C=O)cc1COc1ccc(Cl)cc1[N+](=O)[O-]	0.4	-0.1	-0.9	-34.8	0.1	x	x
O=C(CCCn1c(SCC(=O)NC2CCCCC2)nc2ccccc2c1=O)NCC1CCCO1 (configuration not stated)	1.4	0.3	-1.5	1.6	1.7	x	x
CC1CC(C)CN(C(=O)CN2C(=O)NC3(CCCCCCC3)C2=O)C1 (configuration not stated)	x	x	x	2.2	4.4	x	x
CN(C)CCN(C(=O)/C=C/c1cccs1)c1nc2ccc(Br)cc2s1	x	x	25.0*	-16.0	1.7	58.9*	67.8*
N#Cc1ccc(C(=O)OCC(=O)N2CCCCCC2)cc1	x	x	x	0.6	-0.9	x	x
NC(=O)c1ccc(NC(=O)COc2coc(CN3CCc4ccccc4C3)cc2=O)cc1	x	x	x	-5.0	3.0	x	x
O=C(CN1C(=O)c2ccccc2C1=O)Nc1ccccc1F	2.0	0.0	21.3*	-24.5	0.1	-10.2	37.5*
Cc1cc(C=O)c(C)n1-c1ccc(Oc2ccc([N+](=O)[O-])cn2)cc1	1.5	1.9	26.7*	40.6	3.8	35.9*	52.5*
O=C(CN1C(=O)c2ccccc2S1(=O)=O)c1ccc(Cl)cc1Cl	x	x	-15.1	-20.6	-3.4	x	x
CCOC(=O)CCc1c(C)c2ccc(OCC)c(C)c2oc1=O	-1.6	0.5	32.2*	-29.8	-0.2	42.2*	30.2*
Cc1cccc2cc(CN(Cc3ccccc3)C(=S)NCCCN(C)C)c(=O)[nH]c12	6.3	0.6	52.6*	-61.4	37.5	47.8*	27.9*
SMILES	TRPN1 ag	TRPML3 agonist	GPR7 antagonist	CRFR2-BP antag	CRFR2-BP ag	GPR7 antag cf	MCHR1 antagonist
CN1C(=O)C(CC(=O)Nc2ccc(F)cc2)N(CCCc2ccccc2)C1=S (configuration not stated)	5.8	5.4	26.5*	-6.5	11.0	23.8*	41.1*
Cc1ccc(S(=O)(=O)N2CCCCC2)cc1NC(=O)c1cc(=O)[nH]c2ccccc12	x	x	x	-2.4	-0.6	x	x
COc1cccc(/C=C/c2ccc3cccc(O)c3n2)c1OC	x	x	2.2	0.5	0.8	x	x
COc1ccccc1N1CCN(C(c2ccc(F)cc2)c2nnnn2C(C)C)CC1 (configuration not stated)	0.3	-0.3	43.0*	-12.0	0.8	21.8	11.9
CN(C)C/C=C/C(O)(c1ccccc1)c1ccccc1	2.4	0.8	-10.4	-13.5	2.0	x	x
OC(CNCCc1ccc(Cl)cc1)COc1ccc2ccccc2c1 (configuration not stated)	1.5	2.1	11.6	-12.7	8.6	x	x
Nc1nonc1-n1nnc(C(=O)N/N=C/c2cc(Br)ccc2O)c1CNc1ccccc1	x	x	1.4	-1.8	2.6	x	x
C[C@H]1CN([C@@H](C)CO)C(=O)CCCn2cc(nn2)CO[C@@H]1CN(C)S(=O)(=O)c1ccc(C#N)cc1	x	x	x	1.9	-0.6	x	x
Cc1ccc2c(c1)N(C(=O)CCC(=O)N1CCN(c3ccccn3)CC1)CC(C)O2 (configuration not stated)	x	x	30.8*	-1.1	-5.9	6.2	4.8
COC(=O)Cc1ccc(NC(=S)N2CCN(c3ccc(OC)cc3)CC2)cc1	0.4	0.9	-3.3	19.8	-1.3	x	x
Cc1ccc(NC(=O)CN2C(=O)NC(C)(c3ccc(Cl)cc3)C2=O)cc1 (configuration not stated)	x	x	22.5*	-48.6	19.5	42.7*	28.5*
Cc1nc(NCc2ccccn2)c2c3c(sc2n1)CCCC3	-1.2	-0.2	31.8*	-48.7	-0.3	25.1*	21.5*
COc1ccc(-c2ccc(=O)n(Cc3c(F)cccc3Cl)n2)cc1	x	x	-15.5	-8.2	1.2	x	x
COc1cc(OC)cc(C(=O)N[C@H](C(=O)OCC(=O)Nc2ccc(F)c(F)c2)C(C)C)c1	-3.2	-1.0	21.3*	-88.7	1.6	33.7*	48.3*
CN(Cc1ccc(N(C)C)cc1)C(=O)c1cc2ccccc2o1	x	x	40.9*	-14.1	-0.1	10.4	26.2*
Cc1ccc(C)c(N2CCN(C(=O)c3ccc(N4CCOCC4)c([N+](=O)[O-])c3)CC2)c1	x	x	11.2	-9.3	-0.1	x	x
O=C(COc1cccc2c1CCN(Cc1ccc(Br)cc1)C2=O)N1CCOCC1	3.5	2.2	17.6	44.7	5.6	x	x
COCCNC(=O)c1ccc(CSc2nc3ccccc3s2)cc1	x	x	31.1*	5.9	-0.9	-8.2	28.4*
CCC1(C)N([O-])C(C)=C(c2ccccc2)[N+]1=O (configuration not stated)	-0.9	0.4	28.1*	-1.6	0.6	-7.4	12.3
CCC1(CC)N([O-])C(C)=C(c2ccccc2)[N+]1=O	-0.3	-0.1	-11.8	1.4	3.3	x	x
Cc1ccc(OCC(=O)Nc2ccncc2)cc1C	x	x	x	-0.7	-0.1	x	x
COc1ccc(CC(=O)Nc2ccc(S(=O)(=O)N3CCOCC3)cc2)cc1	x	x	x	-0.9	0.0	x	x
O=C(O)C1Nc2c(Cl)cc(Cl)c(Cl)c2C2C=CCC12 (configuration not stated)	x	x	-11.2	5.7	2.4	x	x

Screening results from PubChem.
